“And” between values parts separate entries of the source, which are not always exact repeats. Equal entries are not always repeated.
Experiments:
[1] = test system: MT4; experiment: Effective concentration required to reduce the exponential growth of MT-4/KB cells; type: functional, cell-based; conditions: Homo sapiens
Outline: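 Cell-based HIV-1 multiplication assay in MT-4 cells, run in parallel with cytotoxicity on mock-infected cells. Value is the concentration giving 50% reduction of exponential growth of MT-4/KB cells. Mean of three independent determinations.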

[2] = (§1) Cytotoxic concentration required to reduce the viability of mock-infected cells was determined by using MTT assay
Outline: (§2)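 Viability of mock-infected cells read by MTT, run in parallel with the antiviral assay. Value is the dose giving a 50% loss of viability. Mean of three independent determinations.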

[3] = target: Human immunodeficiency virus type 1 integrase (Human immunodeficiency virus 1, UniProt Q7ZJM1); experiment: Inhibitory activity against HIV-1 integrase.
[4] = as §1; type: functional; outline: as §2
[5] = Selectivity index was determined; type: functional

Human immunodeficiency virus type 1 integrase, sequence (Q7ZJM1 whole entry): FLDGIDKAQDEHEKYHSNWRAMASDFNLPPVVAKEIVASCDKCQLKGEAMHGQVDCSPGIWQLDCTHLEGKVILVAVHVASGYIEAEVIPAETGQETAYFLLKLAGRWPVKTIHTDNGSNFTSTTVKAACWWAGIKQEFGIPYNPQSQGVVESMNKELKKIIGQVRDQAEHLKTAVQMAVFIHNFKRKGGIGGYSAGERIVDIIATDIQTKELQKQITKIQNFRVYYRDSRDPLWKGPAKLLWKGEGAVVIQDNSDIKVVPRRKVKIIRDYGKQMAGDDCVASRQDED

IC50 [3]	Compound	EC50 [1] [µM]	CC50 [2] [µM]	CC50 [4] [µM]	Selectivity index [5]
–	COc1ccc(Cn2cccc2/C=C/C(=O)CC(=O)C(=O)O)cc1	> 78	78	–	–
50 µM and 65 µM	O=C(/C=C/c1cccn1Cc1ccc(Cl)cc1)CC(=O)C(=O)O	> 95	95	–	–
–	O=C(O)C(=O)CC(=O)c1cccn1Cc1ccc(F)cc1	1.5	–	–	–
57 µM and 45 µM	CCOC(=O)C(=O)CC(=O)/C=C/c1cccn1Cc1ccc([N+](=O)[O-])cc1	> 31	31	–	–
–	Cc1ccc(Cn2cccc2/C=C/C(=O)CC(=O)C(=O)O)cc1	> 41	41	–	–
76 µM and 92 µM	O=C(/C=C/c1cccn1Cc1ccc([N+](=O)[O-])cc1)CC(=O)C(=O)O	> 33	–	33	–
–	CCOC(=O)C(=O)CC(=O)/C=C/c1cccn1Cc1ccccc1	–	17	–	–
–	CCOC(=O)C(=O)CC(=O)/C=C/c1cccn1Cc1ccc(OC)cc1	> 27	27	–	–
61 µM and 72 µM	O=C(/C=C/c1cccn1Cc1ccc(F)cc1)CC(=O)C(=O)O	11	80	–	7.3
–	CCOC(=O)C(=O)CC(=O)/C=C/c1cccn1Cc1ccc(F)cc1	12	55	–	–
–	CCOC(=O)C(=O)CC(=O)/C=C/c1cccn1Cc1ccc(C)cc1	> 7	7	–	–
–	O=C(/C=C/c1cccn1Cc1ccccc1)CC(=O)C(=O)O	1.5	61	–	–
–	CCOC(=O)C(=O)CC(=O)/C=C/c1cccn1Cc1ccc(Cl)cc1	> 52	52	–	–
